MC4R barr agon: MC4R agonists recruiting beta-arrestin, primary screen, cell-based, luminescence, agonist arm of biased-ligand search. activation, % at 8.9 µM. U2OS MC4R beta-arrestin complementation; percent of melanotan II response, DMSO zero. 360,000 tested, 0.98% active. AID 540308, 2011. Melanocortin receptor 4 (Homo sapiens), P32245;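 active = activation above a per-plate cutoff, the mean activation of sample wells on that plate plus 3 SD, cut at about 8% in these data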
AHR activator: AHR activators, primary screen, cell-based, luminescence, luciferase reporter, human. Aryl hydrocarbon receptor (Homo sapiens), P35869. activation, % at 5 µM. AHR-responsive luciferase reporter cells. AID 2796, 2010. 320,000 tested, 2.5% active; in the data active = activation above about 47%;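 also: 0% = vehicle wells and 100% = reference agonist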
m5-HT2A agonist: mouse Htr2a agonists via beta-arrestin recruitment, primary screen, cell-based, luminescence; 360,000 tested, 0.66% active; activation, % at 7.6 µM; AID 624169, 2012; CHO-K1 mHTR2A beta-arrestin complementation; percent of 30 µM serotonin response; 5-hydroxytryptamine receptor 2A (Mus musculus), P35363;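 active = activation above a run cutoff, the mean activation of all tested compounds plus 3 SD, cut at about 14% in these data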;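 also: 0% = plate median of compound wells and 100% = 30 µM serotonin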
Target sequence (P35363 whole entry, looked up): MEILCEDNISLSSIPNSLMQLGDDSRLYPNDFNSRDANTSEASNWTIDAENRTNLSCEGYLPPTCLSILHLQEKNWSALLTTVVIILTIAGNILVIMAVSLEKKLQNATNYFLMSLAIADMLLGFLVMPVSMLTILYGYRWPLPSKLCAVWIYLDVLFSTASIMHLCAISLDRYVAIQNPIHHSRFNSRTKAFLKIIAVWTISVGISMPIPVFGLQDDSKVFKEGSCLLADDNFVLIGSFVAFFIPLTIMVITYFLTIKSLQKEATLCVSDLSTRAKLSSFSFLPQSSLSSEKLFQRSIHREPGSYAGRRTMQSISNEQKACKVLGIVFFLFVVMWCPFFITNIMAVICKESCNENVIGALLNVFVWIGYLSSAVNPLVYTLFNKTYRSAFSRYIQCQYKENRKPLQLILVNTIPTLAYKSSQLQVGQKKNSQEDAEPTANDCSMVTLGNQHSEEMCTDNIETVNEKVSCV
GAA850 FXN act: FXN promoter activators, primary screen, cell-based, luciferase luminescence, HEK293 lucGAA850 | HEK293 lucGAA850 FXN promoter luciferase reporter, 24 h; percent of 10 µM SAHA response | activation, % at 6 µM | 360,000 tested, 0.56% active;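 active = activation above the average of all compounds screened plus 3 SD, cutoff fixed separately per campaign, cut at about 7.5% in these data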;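 also: 0% = DMSO wells and 100% = 10 µM SAHA wells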
MC4R antag cAMP: MC4R antagonists of cAMP signaling, primary screen, cell-based, TR-FRET, antagonist arm of biased-ligand search. MC4R-expressing cells, MTII-stimulated cAMP, LANCE TR-FRET. 360,000 tested, 0.48% active. inhibition, % at 6.5 µM. AID 540295, 2011. Melanocortin receptor 4 (Homo sapiens), P32245;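 active = inhibition above its plate's cutoff, the mean of tested wells on that plate plus 3 SD, cut at about 29% in these data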;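 also: 0% = Melanotan II alone and 100% = Melanotan II plus saturating MCL0020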
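Material – human MC4R-expressing U2OS cells · Repeats – no replicates · Detection – TR-FRET with Eu-cAMP and labeled anti-cAMP, 671 nm · Times – compound 30 min, challenge 1 h, detection 1 h · Compound – single nominal compound dose of 6.5 µM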
Starred values were filed as active, the others as inactive; · = not tested or not shown. Rows were chosen to be rich in hits. Some 4.7% of all compounds tested hit in one or more screens of this group.

SMILES	MC4R barr agon	AHR activator	m5-HT2A agonist	GAA850 FXN act	MC4R antag cAMP
CC(=O)Nc1ccc(-c2ccnc3c2CC(C)(C(=O)NCc2ccc(N(C)C)cc2)O3)cc1 (centres undefined)	0	·	-5	0	8
CCc1nc2c(OCC(=O)c3ccc(F)cc3)cccn2c1N(C)C(=O)c1cccs1	3	·	-1	1	-11
Cc1cc(C(=O)COC(=O)C2=NNC(=O)CC2)c(C)n1CCc1ccccc1	-2	69*	-2	0	3
O=C1NC[C@H](CCCCN2C[C@H](Cc3ccc(O)cc3)N(CCc3ccc(O)cc3)C(=O)C2=O)N(CCc2ccccc2)C1=O	·	·	-4	·	·
COc1ccccc1-c1cccc(-c2nc(C(=O)Nc3nccs3)cc3c2[C@@H](CCO)N(C(=O)CC2CC2)C3)c1	·	·	3	·	·
O=C(c1cc(F)ccc1F)C1CCCN(C(=O)c2ccc3nccnc3c2)C1 (centres undefined)	-1	2	7	1	13
O=C(Nc1cccc(-n2cnnn2)c1)c1ccc(C(F)(F)F)cc1	0	69*	-10	0	3
Clc1nccnc1N/N=C/c1ccc(Br)cc1	-1	63*	1	5	0
CCO[C@H]1OC(C(=O)NC2CC2)=C[C@@H](c2csc3ccccc23)[C@@H]1CCCO	-2	2	-3	-2	7
COc1ccc(-c2csc(-n3ncc(-c4ccccn4)c3N)n2)cc1	0	17	6	0	9
COc1cc(/C=N/NC(=O)c2ccc(COc3cc(C)ccc3C(C)C)cc2)cc(OC)c1O	3	-7	-3	-4	27
Cn1c(CNc2nc3ccccc3n2C)nc2ccccc21	-2	49*	-3	0	-6
Cc1ccccc1-c1cc(C(=O)Nc2nc3c(s2)CCCC3)c2ccccc2n1	-1	23	-7	0	4
CN(C)c1ccc(C#Cc2ccc3cc(CCO)oc(=O)c3c2)cc1	-1	6	-1	4	43*
COc1ccc(-n2nnnc2/C=C\Nc2ccccc2C(=O)c2ccccc2)cc1	-1	2	-2	-2	-1
O=C(CC1Nc2ccccc2NC1=O)c1ccccc1 (centres undefined)	·	78*	·	·	·
COc1cc(CN(C)C)cc(C=O)c1O	2	1	-1	2	2
CC1=NN(c2ccccc2)C(=O)/C1=C/c1ccc[nH]1	2	85*	2	6	-7
O=C(c1ccc(Cl)c(S(=O)(=O)NCc2cccnc2)c1)N1CCCC1	-2	0	4	1	6
Cc1noc(C)c1C(=O)Nc1nc(-c2cccs2)cs1	1	63*	-24	4	0
Cc1cc(C)nc(NC2=NCC(=O)N2c2cccc(Cl)c2)n1	-1	65*	2	0	-1
N/C(=N\OC(=O)c1ccc(F)cc1)c1ccccc1	2	60*	1	4	0
COCCCNc1nc(N)c([N+](=O)[O-])c(Nc2ccccc2OC)n1	0	56*	1	1	4
Cc1ccc(Nc2nnc(SCC(=O)c3ccc(Br)s3)s2)c(C)c1	1	60*	-3	3	4
N#Cc1cccc(S(=O)(=O)NCC(=O)NCc2ccc3c(c2)OCO3)c1	-3	3	-3	1	2
Cc1ccc(S(=O)(=O)N(C)C)cc1NC(=O)C(C)OC(=O)C1CCC1 (centres undefined)	0	1	4	0	14
O=C(CN1CCCC1)Nc1cccc(Cl)c1	0	4	-5	-1	7
CCOC(=O)Nc1ccc(OC(=O)Oc2ccc(NC(=O)OCC)cc2)cc1	9.5*	·	5	0	-6
